Results from article PMC9621298 (Journal of Enzyme Inhibition and Medicinal Chemistry, 2022).
Entries after “also recorded” stand apart in the source; their conditions may differ. One block for each compound: values may come before it.

What was measured:
[1] = target: T1, Siah1 (Homo sapiens, UniProt Q8IUQ4); test: Surface plasmon resonance; format: binding; conditions: details are not reported
T1 sequence (Q8IUQ4 1-282): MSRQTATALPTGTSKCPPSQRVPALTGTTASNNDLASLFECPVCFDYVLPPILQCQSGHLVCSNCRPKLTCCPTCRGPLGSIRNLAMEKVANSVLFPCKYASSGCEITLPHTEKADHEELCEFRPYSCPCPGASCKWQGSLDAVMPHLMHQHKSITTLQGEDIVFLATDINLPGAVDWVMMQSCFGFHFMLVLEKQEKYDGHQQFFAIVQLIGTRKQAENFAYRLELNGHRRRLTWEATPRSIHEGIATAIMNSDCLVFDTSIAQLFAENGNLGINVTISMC

[2] = target: T1, Siah1; test: In vitro pull-down assay with biotin-attached E3 ligase ligands; conditions: tested as biotin-attached 5 and 6; no binding to AIMP2-DX2
[3] = target: T2, AIMP2-DX2 (Homo sapiens, UniProt Q13155); test: Screening: luminescence of luciferase-tagged AIMP2-DX2 in A549 cells; format: cell-based; conditions: 4 µM, 24 h
T2 sequence (Q13155 1-251 isoform Q13155-2): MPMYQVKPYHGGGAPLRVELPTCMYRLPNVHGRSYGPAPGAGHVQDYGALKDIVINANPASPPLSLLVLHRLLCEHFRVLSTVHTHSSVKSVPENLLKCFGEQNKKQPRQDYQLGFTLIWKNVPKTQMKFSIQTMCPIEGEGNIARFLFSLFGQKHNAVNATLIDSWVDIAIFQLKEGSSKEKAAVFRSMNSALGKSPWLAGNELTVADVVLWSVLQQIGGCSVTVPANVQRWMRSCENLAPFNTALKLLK

[4] = target: T3, binding of Siah1 to AIMP2-DX2 (Homo sapiens, UniProt Q13155+Q8IUQ4); test: Immunoprecipitation assay: cellular binding of AIMP2-DX2 and Siah1; format: cell-based; conditions: Figure 5(A)
T3 sequence (Q13155 1-251 isoform Q13155-2): T2 sequence (Q13155 1-251 isoform Q13155-2)
T3 sequence (Q8IUQ4 1-282): T1 sequence (Q8IUQ4 1-282)

[5] = target: T4, binding of Siah1 and AIMP2-DX2 (Homo sapiens, UniProt Q13155+Q8IUQ4); test: In vitro pull-down assay: binding of Siah1 and AIMP2-DX2; conditions: Figure 5(B)
T4 sequence (Q13155 1-251 isoform Q13155-2): T2 sequence (Q13155 1-251 isoform Q13155-2)
T4 sequence (Q8IUQ4 1-282): T1 sequence (Q8IUQ4 1-282)
How it was run: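 Direct binding of the two proteins was tested in vitro by GST pull-down with test compound present. An empty-vector control was included. GST proteins were detected by Coomassie staining.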

[6] = target: T2, AIMP2-DX2; test: Western blotting of AIMP2-DX2 protein level; format: cell-based; conditions: Figure 6(A)
[7] = target: T5, AIMP2 (Homo sapiens, UniProt Q13155); test: Western blotting of AIMP2 level; format: cell-based; conditions: selectivity versus AIMP2-DX2
T5 sequence (Q13155 1-320): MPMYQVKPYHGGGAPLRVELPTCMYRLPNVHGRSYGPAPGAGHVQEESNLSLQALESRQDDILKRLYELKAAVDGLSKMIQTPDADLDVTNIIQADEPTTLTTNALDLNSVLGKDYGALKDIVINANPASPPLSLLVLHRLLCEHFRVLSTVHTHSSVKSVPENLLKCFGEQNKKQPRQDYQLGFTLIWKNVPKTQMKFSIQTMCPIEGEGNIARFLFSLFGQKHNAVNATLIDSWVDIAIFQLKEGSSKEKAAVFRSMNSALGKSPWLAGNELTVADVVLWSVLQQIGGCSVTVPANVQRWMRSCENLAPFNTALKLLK

[8] = target: T2, AIMP2-DX2; test: Ubiquitination assay in 293 T cells expressing strep-tagged AIMP2-DX2; format: cell-based; conditions: 293 T cells expressing strep-AIMP2-DX2, with MG132
How it was run: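 293 T cells were grown in DMEM with 10% FBS at 37 °C in 5% CO2 and expressed strep-tagged AIMP2-DX2 from the pEXPR-IBA5 vector. AIMP2-DX2 was pulled down on strep-tactin, run on SDS-PAGE and immunoblotted, including with anti-ubiquitin.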

[9] = test system: Siah1-knockdowned cells; test: MTT cell viability assay with Siah1 knockdown by si-RNA; format: cell-based; conditions: Figure 7(A)
How it was run: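 Cells were knocked down for Siah1 with specific si-RNA and then treated with test compound. Viability was read by MTT: 96 h in serum-free medium, MTT for 1.5 h at 37 °C, formazan in DMSO, absorbance at 560 nm. Siah1 and AIMP2-DX2 protein levels were checked by immunoblotting. Three independent repeats.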

- binding to Siah1 (in vitro pull-down) [2]: specifically bind to Siah1
SMILES: Nc1cccc2c1C(=O)N(C1CCC(=O)NC1=O)C2=O (centres unmarked) [Compound 4, pomalidomide]
- binding affinity with Siah1 (SPR) [1]: most favourable; also recorded: some degree of binding affinity

- inhibitory activity on AIMP2-DX2 (in words) [3]: very poor inhibitory activities
SMILES: O=C1CCC(N2C(=O)c3cccc(OCCOCCOCCOCCOCCOCc4cn(Cc5ccc(S(=O)(=O)N[C@@H](Cc6c[nH]c7ccccc67)C(=O)Nc6ccc(N7CCOCC7)cc6)cc5)nn4)c3C2=O)C(=O)N1 (stereo partly drawn) [Compound 16, (2S)-2-((4-((4–(16-((2–(2,6-dioxopiperidin-3-yl)-1,3-Dioxoisoindolin-4-yl)oxy)-2,5,8,11,14-pentaoxahexadecyl)-1H-1,2,3-triazol-1-yl)methyl)phenyl)sulfonamido)-3-(1H-indol-3-yl)-N-(4-morpholinophenyl)propanamide]

- inhibitory activity on AIMP2-DX2 (in words) [3]: very poor inhibitory activities
SMILES: O=C1CCC(N2C(=O)c3cccc(NC(=O)CCOCCOCCOCCOCc4cn(Cc5ccc(S(=O)(=O)N[C@@H](Cc6c[nH]c7ccccc67)C(=O)Nc6ccc(N7CCOCC7)cc6)cc5)nn4)c3C2=O)C(=O)N1 (stereo partly drawn) [Compound 21, 1–(1-(4-(N-((S)-3-(1H-Indol-3-yl)-1-((4-morpholinophenyl)amino)-1-oxopropan-2-yl)sulfamoyl)benzyl)-1H-1,2,3-triazol-4-yl)-N-(2–(2,6-dioxopiperidin-3-yl)-1,3-dioxoisoindolin-4-yl)-2,5,8,11-tetraoxatetradecan-14-amide]

- inhibitory activity on AIMP2-DX2 (in words) [3]: very poor inhibitory activities
SMILES: O=C1CCC(N2C(=O)c3cccc(NC(=O)CCOCCOCCOCCOCCOCc4cn(Cc5ccc(S(=O)(=O)N[C@@H](Cc6c[nH]c7ccccc67)C(=O)Nc6ccc(N7CCOCC7)cc6)cc5)nn4)c3C2=O)C(=O)N1 (stereo partly drawn) [Compound 22, 1–(1-(4-(N-((S)-3-(1H-Indol-3-yl)-1-((4-morpholinophenyl)amino)-1-oxopropan-2-yl)sulfamoyl)benzyl)-1H-1,2,3-triazol-4-yl)-N-(2–(2,6-dioxopiperidin-3-yl)-1,3-dioxoisoindolin-4-yl)-2,5,8,11,14-pentaoxaheptadecan-17-amide]

- inhibitory activity on AIMP2-DX2 (in words) [3]: very poor inhibitory activities
SMILES: O=C1CCC(N2C(=O)c3cccc(NC(=O)CCOCCOCCOCCOCCOCCOCc4cn(Cc5ccc(S(=O)(=O)N[C@@H](Cc6c[nH]c7ccccc67)C(=O)Nc6ccc(N7CCOCC7)cc6)cc5)nn4)c3C2=O)C(=O)N1 (stereo partly drawn) [Compound 23, 1–(1-(4-(N-((S)-3-(1H-Indol-3-yl)-1-((4-morpholinophenyl)amino)-1-oxopropan-2-yl)sulfamoyl)benzyl)-1H-1,2,3-triazol-4-yl)-N-(2–(2,6-dioxopiperidin-3-yl)-1,3-dioxoisoindolin-4-yl)-2,5,8,11,14,17-hexaoxaicosan-20-amide]

- inhibitory activity on AIMP2-DX2 (in words) [3]: very poor inhibitory activities
SMILES: O=C1CCC(N2C(=O)c3cccc(NC(=O)COCCOCCOCCOCCOCCNC(=O)c4ccc(S(=O)(=O)N[C@@H](Cc5c[nH]c6ccccc56)C(=O)Nc5ccc(N6CCOCC6)cc5)cc4)c3C2=O)C(=O)N1 (stereo partly drawn) [Compound 31, 4-(N-((S)-3-(1H-Indol-3-yl)-1-((4-morpholinophenyl)amino)-1-oxopropan-2-yl)sulfamoyl)-N-(17-((2–(2,6-dioxopiperidin-3-yl)-1,3-dioxoisoindolin-4-yl)amino)-17-oxo-3,6,9,12,15-pentaoxaheptadecyl)benzamide]

- binding of Siah1 and AIMP2-DX2 (in vitro pull-down) [5]: direct effect on binding of two proteins
- level of AIMP2-DX2 protein [6]: specifically decreased
- effect on AIMP2 [7]: without any effect on AIMP2
- ubiquitination of AIMP2-DX2 [8]: induced
SMILES: Cc1ccc(S(=O)(=O)N[C@@H](Cc2c[nH]c3ccccc23)C(=O)Nc2ccc(N3CCN(C(=O)CCOCCNc4cccc5c4C(=O)N(C4CCC(=O)NC4=O)C5=O)CC3)cc2)cc1 (stereo partly drawn) [Compound 45, (2S)-N-(4–(4-(3–(2-((2–(2,6-Dioxopiperidin-3-yl)-1,3-dioxoisoindolin-4-yl)amino)ethoxy)propanoyl)piperazin-1-yl)phenyl)-3-(1H-indol-3-yl)-2-((4-methylphenyl)sulfonamido)propanamide]
- endogenous binding of Siah1 to AIMP2-DX2 (immunoprecipitation) [4]: enhances the endogenous binding of Siah1 to AIMP2-DX2 in a dose-dependent manner
- cell viability ([9]; Siah1 knocked down using specific si-RNA): no significant difference in cell viability
- cell viability ([9]; Siah1 not knocked down): efficiently reduced cell viability
